A word on the IC50: it is the concentration that inhibits the measured activity by half. Lower therefore signals inhibition by little substance.

Holding throughout (type): cell-based
The nature of data set [1]: Inhibition of Influenza A virus (A/Viet Nam/1203/2004(H5N1)) hemagglutininin-mediated viral entry into human A549 cells after 48 hrs postinfection by luminometric analysis. The essentials: (§1)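 A549 cells seeded at 5 × 10⁴ per well; test compounds added 15 min before HIV-luc pseudovirions bearing the H5N1 HA (Qinghai or Viet Nam strain) or VSV-G envelope, then incubated. Pseudovirion supernatants were filtered and used directly for infection.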

Data set [2] has as its system A549. The experiment in a line: Inhibition of Vesicular stomatitis virus envelope glycoprotein-mediated viral entry into human A549 cells after 48 hrs postinfection by luminometric analysis. A digest of the protocol:
as §1

For data set [3], the system named is A549. As to the kind of experiment: Cytotoxicity against human A549 cells after 48 hrs. The note with it: a549, 48 h.
Data set [4] is described as follows: Inhibition of Influenza A virus (A/Bar-headed Goose/Qinghai/59/05(H5N1)) hemagglutininin-mediated viral entry into human A549 cells after 48 hrs postinfection by luminometric analysis. A digest of the protocol: as §1

Active and inactive are the calls of the source. No cut-off for these calls is given here. Bounds are passed on as bounds.

Regarding `CO[C@@H]1[C@@H](O)[C@H](C)O[C@@H](O[C@H]2[C@H](O[C@H]3CC[C@@]4(C)[C@H](C3)[C@@H](O)C[C@@H]3[C@@H]4CC[C@]4(C)[C@@H]5[C@H](C[C@@H]34)O[C@]3(CC[C@@H](C)CO3)[C@H]5C)O[C@H](CO)[C@@H](O[C@@H]3O[C@@H](C)[C@H](O)[C@@H](OC)[C@H]3O)[C@@H]2O)[C@@H]1O`, the half-inhibitory concentration (IC50) in data set [1] was 16 µM; in data set [4], 28 µM. The inhibition entry in the data set on A549 [2] was “inactive”. In addition, the Activity entry with A549 [3] is “Non-toxic”.
On to `COC[C@H]1O[C@@H](O[C@H]2CC[C@@]3(C)[C@H](C2)[C@@H](O)C[C@@H]2[C@@H]3CC[C@]3(C)[C@@H]4[C@H](C[C@@H]23)O[C@]2(CC[C@@H](C)CO2)[C@H]4C)[C@H](O[C@@H]2O[C@@H](C)[C@H](O)[C@@H](O)[C@H]2O)[C@@H](O)[C@@H]1O[C@@H]1O[C@@H](C)[C@H](O)[C@@H](O)[C@H]1O`, for which the 50% inhibitory concentration (IC50) in data set [1] turned out to be 9 µM; in data set [4], 12 µM. For the same compound, in the data set with A549 [2], the inhibition entry was “inactive”. In addition, in the data set with A549 [3], the Activity result is given as “Non-toxic”.
For `C[C@@H]1CC[C@@]2(OC1)O[C@H]1C[C@H]3[C@@H]4C[C@H](O)[C@H]5C[C@@H](O)CC[C@]5(C)[C@H]4CC[C@]3(C)[C@H]1[C@@H]2C` [CHLOROGENIN], the IC50 in data set [1] and in data set [4] was more than 50 µM in each case.
Consider `CO[C@@H]1[C@@H](O[C@@H]2O[C@@H](C)[C@H](O)[C@@H](O)[C@H]2O)[C@H](O[C@H]2CC[C@@]3(C)[C@H](C2)[C@@H](O)C[C@@H]2[C@@H]3CC[C@]3(C)[C@@H]4[C@H](C[C@@H]23)O[C@]2(CC[C@@H](C)CO2)[C@H]4C)O[C@H](CO)[C@H]1O[C@@H]1O[C@@H](C)[C@H](O)[C@@H](O)[C@H]1O`, for which the IC50 in data set [1] came to 13 µM; in data set [4] it was 25 µM. Besides, the inhibition entry with A549 [2] is “inactive”. Moreover, in the data set on A549 [3], the Activity entry is “Non-toxic”.
For `C[C@@H]1CC[C@@]2(OC1)O[C@H]1C[C@H]3[C@@H]4C[C@@H](O)[C@H]5C[C@@H](O[C@@H]6O[C@H](CO)[C@@H](O[C@@H]7O[C@@H](C)[C@H](O)[C@@H](O)[C@H]7O)[C@H](O)[C@H]6O[C@@H]6O[C@@H](C)[C@H](O)[C@@H](O)[C@H]6O)CC[C@]5(C)[C@H]4CC[C@]3(C)[C@H]1[C@@H]2C`, the half-maximal inhibitory concentration (IC50) was 11 µM in data set [1] and 18 µM in data set [4]. Besides, in the data set on A549 [2], the inhibition result was “inactive”. Moreover, the Activity entry with A549 [3] is given as “Non-toxic”.
Consider `CC(=O)O[C@H]1C[C@@H]2[C@H](CC[C@]3(C)[C@@H]4[C@H](C[C@@H]23)O[C@]2(CC[C@@H](C)CO2)[C@H]4C)[C@@]2(C)CC[C@H](O[C@@H]3O[C@H](CO)[C@@H](O[C@@H]4O[C@@H](C)[C@H](O)[C@@H](O)[C@H]4O)[C@H](O)[C@H]3O[C@@H]3O[C@@H](C)[C@H](O)[C@@H](O)[C@H]3O)C[C@H]12`, for which the IC50 in data set [1] stood at 9.3 µM; in data set [4], 7.6 µM. For the same compound, in the data set on A549 [2], the inhibition result was “inactive”. Also, the Activity result in the data set on A549 [3] was “Non-toxic”.
For the compound `CO[C@@H]1[C@@H](O)[C@@H](O)[C@H](O[C@H]2[C@H](O[C@H]3CC[C@@]4(C)[C@H](C3)[C@@H](O)C[C@@H]3[C@@H]4CC[C@]4(C)[C@@H]5[C@H](C[C@@H]34)O[C@]3(CC[C@@H](C)CO3)[C@H]5C)O[C@H](CO)[C@@H](O[C@@H]3O[C@@H](C)[C@H](OC)[C@@H](O)[C@H]3O)[C@@H]2O)O[C@H]1C`, the IC50 in data set [1] stood at 24 µM. Besides, the inhibition result in the data set with A549 [2] was “inactive”. The Activity result in the data set with A549 [3] was “Non-toxic”.
Regarding `C[C@@H]1CC[C@@]2(OC1)O[C@H]1C[C@H]3[C@@H]4C[C@H](O[C@@H]5O[C@@H](C)[C@H](O)[C@@H](O)[C@H]5O)[C@H]5C[C@@H](O[C@@H]6O[C@H](CO)[C@@H](O[C@@H]7O[C@@H](C)[C@H](O)[C@@H](O)[C@H]7O)[C@H](O)[C@H]6O[C@@H]6O[C@@H](C)[C@H](O)[C@@H](O)[C@H]6O)CC[C@]5(C)[C@H]4CC[C@]3(C)[C@H]1[C@@H]2C`, the IC50 in data set [1] and in data set [4] was more than 50 µM throughout. The inhibition result in the data set with A549 [2] is “inactive”. In addition, in the data set on A549 [3], the Activity entry is “Non-toxic”.
In the case of `COC(=O)[C@]12CC[C@@H](C)[C@H](C)[C@H]1C1=CC[C@@H]3[C@@]4(C)CC[C@H](O[C@@H]5O[C@H](CO)[C@@H](O[C@@H]6O[C@@H](C)[C@H](O)[C@@H](O)[C@H]6O)[C@H](O)[C@H]5O[C@@H]5O[C@@H](C)[C@H](O)[C@@H](O)[C@H]5O)C(C)(C)[C@@H]4CC[C@@]3(C)[C@]1(C)CC2`, the 50% inhibitory concentration (IC50) came out at 8.5 µM in data set [1] and 6 µM in data set [4]. In addition, in the data set on A549 [2], the inhibition entry was “inactive”. The Activity entry in the data set with A549 [3] was “Non-toxic”.
For the compound `CO[C@H]1[C@H](O[C@H]2[C@H](O[C@H]3CC[C@@]4(C)[C@H](C3)[C@@H](O)C[C@@H]3[C@@H]4CC[C@]4(C)[C@@H]5[C@H](C[C@@H]34)O[C@]3(CC[C@@H](C)CO3)[C@H]5C)O[C@H](CO)[C@@H](O[C@@H]3O[C@@H](C)[C@H](O)[C@@H](O)[C@H]3OC)[C@@H]2O)O[C@@H](C)[C@H](O)[C@H]1O`, the IC50 in data set [1] came to 15 µM; in data set [4], 31 µM. For the same compound, the inhibition result in the data set on A549 [2] was “inactive”. For the same compound, the Activity entry in the data set on A549 [3] was “Non-toxic”.
Regarding `C[C@@H]1CC[C@@]2(OC1)O[C@H]1C[C@H]3[C@@H]4C[C@H](O)[C@H]5C[C@@H](O[C@@H]6O[C@H](CO)[C@@H](O[C@@H]7O[C@@H](C)[C@H](O)[C@@H](O)[C@H]7O)[C@H](O)[C@H]6O[C@@H]6O[C@@H](C)[C@H](O)[C@@H](O)[C@H]6O)CC[C@]5(C)[C@H]4CC[C@]3(C)[C@H]1[C@@H]2C`, the IC50 is 7.8 µM in data set [1] and 7.2 µM in data set [4]. In addition, the inhibition entry in the data set on A549 [2] is “inactive”. For the same compound, the Activity entry in the data set with A549 [3] was “Non-toxic”.
Consider `C[C@@H]1CC[C@@]2(OC1)O[C@H]1C[C@H]3[C@@H]4CC(=O)[C@H]5C[C@@H](O[C@@H]6O[C@H](CO)[C@@H](O[C@@H]7O[C@@H](C)[C@H](O)[C@@H](O)[C@H]7O)[C@H](O)[C@H]6O[C@@H]6O[C@@H](C)[C@H](O)[C@@H](O)[C@H]6O)CC[C@]5(C)[C@H]4CC[C@]3(C)[C@H]1[C@@H]2C`, for which the 50% inhibitory concentration (IC50) worked out at 12 µM in data set [1] and 20 µM in data set [4]. Moreover, the inhibition entry in the data set with A549 [2] was “inactive”. Besides, the Activity result with A549 [3] was “Non-toxic”.
On to `C[C@@H]1O[C@@H](O[C@H]2[C@H](O)[C@@H](O[C@@H]3O[C@@H](C)[C@H](O)[C@@H](O)[C@H]3O)C(O)O[C@@H]2CO)[C@H](O)[C@H](O)[C@H]1O` (some centres not stated) [CHACOTRIOSE], for which the half-maximal inhibitory concentration (IC50) in data set [1] and in data set [4] was more than 50 µM throughout. Further, the inhibition entry with A549 [2] was “inactive”. Moreover, the Activity entry with A549 [3] was “Non-toxic”.
With `C[C@@H]1CC[C@@]2(OC1)O[C@H]1C[C@H]3[C@@H]4C[C@H](O)[C@H]5C[C@@H](O[C@@H]6O[C@H](CO)[C@@H](O[C@@H]7OC[C@H](O)[C@H](O)[C@H]7O)[C@H](O)[C@H]6O[C@@H]6OC[C@H](O)[C@H](O)[C@H]6O)CC[C@]5(C)[C@H]4CC[C@]3(C)[C@H]1[C@@H]2C`, the concentration for half-maximal inhibition (IC50) in data set [1] and in data set [4] was more than 50 µM in each case. Further, the inhibition result in the data set with A549 [2] was “inactive”. For the same compound, the Activity result with A549 [3] is “Non-toxic”.
For `CCS[C@@H]1O[C@H](CO)[C@@H](O[C@@H]2O[C@@H](C)[C@H](O)[C@@H](O)[C@H]2O)[C@H](O)[C@H]1O[C@@H]1O[C@@H](C)[C@H](O)[C@@H](O)[C@H]1O`, the IC50 in data set [1] and in data set [4] was more than 50 µM each time. Further, the inhibition result in the data set with A549 [2] is “inactive”. Further, in the data set with A549 [3], the Activity result is reported as “Non-toxic”.

Source of the values: ChEMBL document CHEMBL2046336, “Structure-activity relationships of saponin derivatives: a series of entry inhibitors for highly pathogenic H5N1 influenza virus” (Eur J Med Chem, 2012).
